NR2E3 ag-1: NR2E3 agonists in two-hybrid cells, primary screen, cell-based, luminescence, CHO-S, Gal4-NCOR/VP16-NR2E3; Photoreceptor-specific nuclear receptor (Homo sapiens), Q9Y5X4; luciferase; inhibition of corepressor binding, % at 3.98 µM; 360,000 compounds, 0.35% hits; AID 602229, 2012;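 active = inhibition above the mean of all tested compounds plus 3 SD, cut at about 70% in these data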;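 note: 0% = DMSO with NR2E3 transfected cells and 100% = cells lacking NR2E3 construct; higher means lower luciferase signal from less NR2E3 corepressor binding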
Target sequence (Q9Y5X4 whole entry, looked up, the tested form may be a part): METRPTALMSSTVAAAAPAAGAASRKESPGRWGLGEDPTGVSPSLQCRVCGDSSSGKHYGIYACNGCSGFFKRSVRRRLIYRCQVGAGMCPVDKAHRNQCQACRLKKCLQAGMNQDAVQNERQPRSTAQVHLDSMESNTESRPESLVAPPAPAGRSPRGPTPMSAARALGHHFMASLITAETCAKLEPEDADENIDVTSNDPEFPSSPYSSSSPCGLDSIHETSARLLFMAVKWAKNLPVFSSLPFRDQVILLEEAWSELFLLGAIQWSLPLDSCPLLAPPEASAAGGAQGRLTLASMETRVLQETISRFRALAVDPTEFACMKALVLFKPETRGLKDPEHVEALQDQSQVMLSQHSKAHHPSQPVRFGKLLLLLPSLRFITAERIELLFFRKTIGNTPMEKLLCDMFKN
PP1 counter: PP1-alpha phosphatase inhibitors, primary screen, counter-screen for PP5 inhibitor project, biochemical, fluorescence, OMFP substrate, single point | Serine/threonine-protein phosphatase PP1-alpha catalytic subunit (Homo sapiens), P62136 | purified PP1alpha | inhibition, % at 6.7 µM | 320,000 compounds, 0.9% hits | AID 2235, 2010;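 active = inhibition above the mean inhibition of all tested compounds plus 3 SD, computed separately for each screening campaign, cut at about 15% in these data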
NR2E3 ag-2: inhibitors of NR2E3-RetCOR corepressor binding, primary screen, NR2E3 agonist project, biochemical, TR-FRET, GST-NR2E3, biotin-RetCOR. Photoreceptor-specific nuclear receptor (Homo sapiens), Q9Y5X4. 1536-well. inhibition of corepressor binding, % at 4.78 µM. 320,000 compounds, 0.12% hits. AID 2300, 2010;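 active = percent inhibition above the cutoff of mean plus 3 SD of all tested compounds, set per screening campaign, cut at about 20% in these data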;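 note: 0% = DMSO wells and 100% = biotin wells as full block of FRET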
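Material – GST-tagged NR2E3 plus biotinylated RetCOR corepressor · Quantity – NR2E3 fusion 1.35 nM · Times – 5 h incubation at 4 °C · Medium – pH 7.5 Tris-based buffer · Technique – TR-FRET, Eu(K)-anti-GST donor, streptavidin-D2 acceptor, ex 340, em 617/671 nm · Benchmarks – high control biotin, low control 0.6% DMSO · Format – 1536-well plates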
PP5 inh: PP5 phosphatase inhibitors, primary screen, biochemical, fluorescence; inhibition, % at 6.7 µM; purified PP5c, OMFP substrate fluorescence; 320,000 compounds, 0.18% hits;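 active = inhibition above the campaign's mean inhibition across all tested compounds plus 3 SD, cut at about 9.5% in these data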;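 note: 0% = DMSO only and 100% = 100 µM cantharidin control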
PP5 conf: PP5 phosphatase inhibitors, confirmation, biochemical, fluorescence, human. shares compounds with PP5 inh. Purified PP5, fluorogenic phosphatase substrate. inhibition, % at 6.7 µM. 460 compounds, 22% hits. AID 2331, 2010; in the data active = inhibition above about 9.5%
PP1 inh counter: PP1 phosphatase inhibitors, counter-screen for PP5 inhibitor project, biochemical, fluorescence, triplicate | shares compounds with PP5 inh | PP1 enzyme, fluorescent phosphatase substrate | inhibition, % at 6.7 µM | 460 compounds, 4% hits; in the data active = inhibition above about 16%
Starred values were filed as active, the others as inactive; / = no result given. A selection: hits, their analogues and other compounds. The true share with any hit is near 1.3%.

SMILES | NR2E3 ag-1 | PP1 counter | NR2E3 ag-2 | PP5 inh | PP5 conf | PP1 inh counter
COCCN1C=C2C(=O)C(C)(OC(=O)CCC(=O)OC)C(=O)C=C2C=C1C1CC1 (centres undefined) | 9 | 7 | 3 | 17* | 43* | 17*
Nc1ccc(-c2nc3ccc([N+](=O)[O-])cc3[nH]2)cc1 | -80 | -1 | 6 | 12* | -5 | -4
Nc1c(C(=O)NCc2ccc3c(c2)OCO3)c2nc3ccccc3nc2n1CCCN1CCOCC1 | -2 | 4 | 4 | 9.7* | 13* | 4
O=C(NC(=S)Nc1ccc2c(c1)OCCO2)c1cccc(Br)c1 | -123 | -2 | -2 | 2 | / | /
COCCN(C(=O)c1cc(Cl)ccn1)c1c(N)n(Cc2ccccc2)c(=O)[nH]c1=O | 11 | -3 | 6 | 2 | / | /
NC(=O)c1cccc(-c2cc(Nc3ccc(OC(F)(F)F)cc3)ncn2)c1 | 20 | 10 | 4 | 10* | 6 | 9
CCCCNS(=O)(=O)c1ccc(NC(=O)C(Sc2ccccc2)c2ccccc2)cc1 (centres undefined) | -4 | 8 | -1 | 10* | 4 | 3
COC(=O)[C@@]12CCCCN1[C@H](c1ccc(-c3cccc(Cl)c3)c(OC)c1)[C@H]1C(=O)N(C)C(=O)[C@H]12 | 1 | -5 | 6 | 0 | / | /
COc1cccc(NC(=O)C2C3C=CC(O3)C2C(=O)O)c1 (centres undefined) | -7 | 5 | 4 | 24* | 2 | 18*
O=C(c1ccco1)N1CCN(Cc2cc(=O)c(OCc3ccccc3F)co2)CC1 | -16 | -3 | 2 | 3 | / | /
CCC1Sc2ccc(S(=O)(=O)CCC(=O)Nc3ccc(C(=O)OC)cc3)cc2NC1=O (centres undefined) | -9 | 0 | 1 | -1 | / | /
CC(C)C[C@@H](CN1CCCC1CN1C(=S)NC[C@@H]1Cc1ccc(O)cc1)N1C[C@H](Cc2ccc(O)cc2)N(CCc2ccccc2)C1=S (some centres undefined) | 13 | / | / | / | / | /
O=C(NCCCO)c1ccc2nc(-c3ccco3)c(-c3ccco3)nc2c1 | 19 | / | / | / | / | /
O=C(O)C1C2C=CC(O2)C1C(=O)Nc1ccc2c(c1)OCCO2 (centres undefined) | / | 7 | 3 | 15* | 1 | 10
CN(CC(=O)Nc1ccc(Cl)cc1)CC(=O)Nc1sc2c(c1C(N)=O)CCC2 | 30 | / | / | / | / | /
COC(=O)CCC(=O)OC1(C)C(=O)C=C2C=C(C3CC3)N(C3CC3)C=C2C1=O (centres undefined) | -3 | -1 | 4 | 15* | 43* | 18*
O=C(O)C1C2C=CC(O2)C1C(=O)Nc1ccc(S(=O)(=O)N2CCc3ccccc32)cc1 (centres undefined) | 8 | 3 | 6 | 17* | 3 | 3
CC(C)OC(=O)c1cc(NC(=O)C2C3C=CC(O3)C2C(=O)O)cc(C(=O)OC(C)C)c1 (centres undefined) | 5 | 8 | 0 | 31* | -4 | 3
CC1Sc2ccc(S(=O)(=O)NCCc3ccc(Cl)cc3)cc2NC1=O (centres undefined) | 34 | 1 | 3 | 3 | / | /
CC(=O)c1ccc(NC(=O)C2C3C=CC(O3)C2C(=O)O)cc1 (centres undefined) | -36 | 4 | -4 | 24* | 3 | 8
Cc1ccc(CN2C(=O)C3CCCN3c3ncccc32)cc1 (centres undefined) | -24 | 9 | 1 | -1 | / | /
Cc1cccc(N/C(N)=N/c2nc3c(c(=O)[nH]2)CCCC3)c1 | -11 | -1 | 3 | 13* | -8 | -6
CCCOC(=O)c1ccc(NC(=O)C2C3C=CC(O3)C2C(=O)O)cc1 (centres undefined) | -13 | 1 | 0 | 21* | 0 | 0
O=C(CSc1ccc(Cl)cc1)N1CCN(c2ccc([N+](=O)[O-])cc2Cl)CC1 | 15 | 3 | 1 | 2 | / | /
CC(C)C(NC(=O)c1ccc(C(C)(C)C)cc1)C(=O)N1CCC(C(N)=O)CC1 (centres undefined) | 0 | -1 | -3 | 2 | / | /
SMILES | NR2E3 ag-1 | PP1 counter | NR2E3 ag-2 | PP5 inh | PP5 conf | PP1 inh counter
O=C(N/N=C/c1ccco1)c1cc(-c2ccccc2)n[nH]1 | -13 | 1 | 0 | 0 | / | /
O=C(c1ccco1)N1CCN(S(=O)(=O)c2ccc(Br)cc2)CC1 | -10 | 10 | -1 | 2 | / | /
O=C(O)[C@@H](O)[C@H](O)C(=O)O | 4 | 2 | 3 | 11* | 7 | 0
Cc1ccc(C(C)C)c(OCc2ccc(C(=O)N/N=C/c3ccc(O)c(O)c3)cc2)c1 | -72 | 4 | 0 | 7 | / | /
CCOc1ccc2[nH]c(C)cc(=O)c2c1 | 6 | 1 | -2 | 1 | / | /
Cc1ccc2cc(F)c(F)c(F)c2n1 | -7 | / | / | / | / | /
COC(=O)CCC(=O)OC1(C)C(=O)C=C2C=C(C3CC3)N(Cc3ccco3)C=C2C1=O (centres undefined) | -21 | -3 | -1 | 4 | / | /
CCN(CC)c1ccc(C(=O)NC(=S)Nc2cc(S(=O)(=O)N3CCOCC3)ccc2-n2cncn2)cc1 | 2 | -4 | 2 | 18* | -4 | 3
Oc1ccc(N=Cc2ccc(-c3cccs3)s2)cc1 | -30 | 3 | -2 | 11* | 0 | -2
COCCn1c(N)c(C(=O)NCc2cccs2)c2nc3ccccc3nc21 | 12 | 0 | 8 | 11* | 5 | 4
C[C@@H]1CN([C@@H](C)CO)S(=O)(=O)c2ccc(Br)cc2O[C@@H]1CN(C)C(=O)C1CC1 | -26 | / | / | / | / | /
C=CCn1c(C)cc(C(=O)COC(=O)/C=C/c2c(C)nn(C3CCS(=O)(=O)C3)c2Cl)c1C (centres undefined) | -19 | -2 | -6 | 1 | / | /
COc1ccc(CCC(=O)Nc2nnc(C(C)(C)C)s2)cc1 | -20 | 0 | 4 | 13* | 0 | -1
COC(=O)C(Cc1ccc(O)cc1)NC(=O)C(C)NC(=O)c1ccc(C(C)(C)C)cc1 (centres undefined) | 5 | 1 | 7 | 3 | / | /
CC(C)C[C@@H](CN(C)N=O)N(C[C@H](Cc1ccccc1)N(CCc1ccccc1)N=O)N=O | 8 | 7 | 1 | 3 | / | /
CCC(CO)NCc1ccc(OCC(O)c2ccccc2)c(OC)c1 (centres undefined) | -9 | -3 | 1 | -4 | / | /
O=C(NCc1cc(Cl)cc(Cl)c1)c1ccc2nc([C@@H]3O[C@H](CO)[C@@H](O)[C@H]3O)[nH]c2c1 | 8 | / | / | / | / | /
CCCSc1nsc(NC(=O)Nc2ccc(F)cc2F)n1 | -27 | 7 | 6 | 10* | -2 | 1
O=C(O)C1CCN(S(=O)(=O)Cc2ccccc2)CC1 | 17 | -8 | -2 | 1 | / | /

Screens deposited in PubChem by The Scripps Research Institute Molecular Screening Center.
